Assay outcomes from PubChem.
Rows were chosen to be rich in hits. Some 3% of all compounds tested hit in one or more screens of this group.
CHRM4 agonist – agonists of human muscarinic M4 receptor (CHRM4) | 360,000 tested, 0.14% active | activation, % at 3 µM | CHO-K1 hM4/Gqi5, Fluo-8 calcium fluorescence; vehicle 0%, full acetylcholine response 100% | P08173;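 active = activation above the run mean over all test wells plus 3 SD, cut at about 32% in these data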;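 also: peak over basal fluorescence ratio per well then scaled between controls; 0% = DMSO wells and 100% = acetylcholine at EC100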
Target sequence (P08173 whole entry, looked up): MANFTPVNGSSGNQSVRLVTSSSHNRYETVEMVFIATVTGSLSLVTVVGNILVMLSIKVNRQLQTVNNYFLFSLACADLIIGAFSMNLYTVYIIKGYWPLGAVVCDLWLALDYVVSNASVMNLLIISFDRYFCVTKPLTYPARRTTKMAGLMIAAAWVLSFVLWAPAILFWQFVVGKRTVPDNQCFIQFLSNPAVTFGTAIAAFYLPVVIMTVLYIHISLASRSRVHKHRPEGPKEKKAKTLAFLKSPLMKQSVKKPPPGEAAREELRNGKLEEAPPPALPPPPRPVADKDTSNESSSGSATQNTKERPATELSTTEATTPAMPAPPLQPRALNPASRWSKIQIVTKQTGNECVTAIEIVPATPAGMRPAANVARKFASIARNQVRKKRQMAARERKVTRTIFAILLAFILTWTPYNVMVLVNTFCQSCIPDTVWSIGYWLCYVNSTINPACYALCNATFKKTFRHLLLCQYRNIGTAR
TAAR1 antag – antagonists of human TAAR1; CHO RD-HGA16 TAAR1, Fluo-8 calcium fluorescence, antagonist; inhibition, % at 3 µM; 360,000 tested, 1.5% active; AID 624466;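 active = inhibition above a per-plate cutoff, the mean inhibition of test compounds on that plate plus 3 SD, cut at about 49% in these data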;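 also: 0% = DMSO plus EC80 beta-PEA response and 100% = DMSO alone without agonist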
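Assay system: RD-HGA16 CHO cells with stable hTAAR1 and Gα16 / Reagent: EC80 β-phenethylamine stimulus / Doses: 3 µM, single point / Timing: dye loading 75 min at 37 °C, then 30 min room temperature / Measured by: Fluo-8 intracellular calcium dye fluorescence, real-time kinetic reads / Controls: vehicle wells and EC80 agonist wells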
TAAR1 agonist – human TAAR1 agonism | 360,000 tested, 0.99% active | CHO RD-HGA16 TAAR1, Fluo-8 calcium fluorescence; vehicle wells 0%, saturating PEA agonist 100% | activation, % at 3 µM | Q96RJ0;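 active = activation above the mean activation of all test compounds in the run plus 3 SD, cut at about 38% in these data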
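Benchmarks: low control DMSO, high control PEA (EC100); System: CHO RD-HGA16 cells carrying human TAAR1 plus Gα16; Detection: Fluo-8 fluorescence, 5 s baseline then 140 s kinetic read; Schedule: 17-24 h plating, Fluo-8 75 min 37 °C, 30 min RT; Read-out basis: % activation from peak over basal fluorescence ratio, DMSO-to-PEA scaled.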
M4 antag – CHRM4 antagonism in calcium assay. AID 624125. 360,000 tested, 0.73% active. CHO-hM4 cells, ACh EC80, Fluo-8 calcium fluorescence. inhibition, % at 3 µM;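 active = inhibition above its plate's cutoff, the mean inhibition of sample wells plus 3 SD, cut at about 27% in these data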;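 also: 0% = acetylcholine EC80 with DMSO and 100% = DMSO without agonist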
CHRM4 PAM – CHRM4 positive allosteric modulation; P08173; CHO-K1 hM4/Gqi5, Fluo-8 calcium fluorescence, ACh EC20; 0% = ACh EC20, 100% = maximal ACh; activation, % at 3 µM; 360,000 tested, 0.4% active;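 active = activation above its plate's cutoff, the mean activation of sample wells plus 3 SD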
Numbers without * were called inactive; . = no result shown.

SMILES | CHRM4 agonist | TAAR1 antag | TAAR1 agonist | M4 antag | CHRM4 PAM
C#Cc1cccc(Nc2nc(NC(C)C)nc3ccsc23)c1 | 15 | 35 | 2 | 12 | -9
O=[N+]([O-])c1ccc(C[n+]2ccccc2)cc1 | 0 | -2 | 1 | 3 | 25*
COc1ccc(CNC(=O)CC[C@H]2O[C@@H](n3ccc(=O)[nH]c3=O)[C@H](O)[C@@H]2O)cc1 | 1 | -14 | 3 | -4 | 0
c1cncc(-c2nc(NCC3COc4ccccc4O3)c3ccccc3n2)c1 (configuration not stated) | 14 | 54* | 14 | -4 | -11
O=C(Oc1cccc(NC2=NS(=O)(=O)c3ccccc32)c1)c1cccnc1 | 20 | 49* | 23 | 9 | -13
Clc1ccc2c(-c3ccccc3)nc(-c3cccs3)nc2c1 | 0 | 6 | 0 | -7 | 10
CC1(C(=O)NS(=O)(=O)c2ccc(C#N)cc2)CCN1C(=O)C1CCCCC1 (configuration not stated) | 1 | -7 | 0 | -2 | 2
COc1cccc(C2=CC(=O)C[C@H](c3ccc(Cl)cc3)C2)c1OC | 2 | 22 | 2 | 1 | -9
O=C(NCc1cccs1)c1ccc2nc([C@@H]3O[C@H](CO)[C@H](O)[C@H](O)[C@H]3O)[nH]c2c1 | 1 | -6 | 1 | -1 | 7
Cc1cc(OC(F)F)ccc1NC(=S)NCCc1ccccc1 | 3 | -19 | 39* | 2 | -5
Clc1ncnc2c1oc1ccccc12 | 1 | -6 | 7 | -14 | 7
CCCCOCCCNC(=O)C[C@H]1C[C@@]2(C(=O)OC)C(=C[C@H](C(C)(C)C)O[C@@H]2C)N(Cc2ccccc2)C1=O | . | -21 | -2 | . | .
COc1ccc2cc(C(=O)CS(=O)(=O)c3ccc(Cl)cc3)c(=O)oc2c1 | . | 6 | 1 | . | .
CCOc1ccc(NC(=O)CN(C)C(=O)c2cn(-c3ccc(C)cc3)nc2-c2cccc(OC)c2)cc1OCC | 14 | 64* | 9 | 20 | -11
O=C(NNC(=S)NC(=O)c1ccccc1[N+](=O)[O-])c1ccc(Cl)cc1Cl | 1 | -11 | 6 | 1 | 8
CN(C)CCC(=O)N1c2ccccc2Sc2ccc(C(F)(F)F)cc21 | 1 | -14 | 6 | 99* | -17
CN(C)S(=O)(=O)c1ccc(C(=O)OCC(=O)c2ccc3c(c2)NC(=O)CO3)cc1 | 2 | -12 | 2 | 3 | 17
Cc1ccc(-c2nn3nnnc3c3ccccc23)cc1C | 1 | -10 | 1 | 11 | 39*
COc1cccc(CNC(=O)[C@H]2CCCN2C(=O)C2CCCN2C(=O)c2ccc(OC)c(F)c2)c1 (some centres not stated) | . | 3 | 0 | . | .
COC(=O)c1cc2c(c3c4cc(C)ccc4n(S(=O)(=O)c4cccc(C)c4)c13)C(=O)N(Cc1ccc(C(F)(F)F)cc1)C2 | . | -23 | 0 | . | .
Cc1ccc[n+](CC(=O)Nc2cc(C(F)(F)F)ccc2Cl)c1 | 0 | 0 | 13 | 1 | 0
COc1ccc(NC(=S)N(CCCN2CCCC2)Cc2cccn2Cc2ccc(Cl)cc2)cc1Cl | 19 | 36 | 40* | 16 | -21
O=C(N/N=C/c1ccc(-c2ccc(Cl)c(C(=O)O)c2)o1)c1cc2c(ccc3ccccc32)o1 | 1 | 13 | 0 | 27* | 9
Cc1ccc([C@H]2C[C@H](O)[C@@H](n3cc(C4CC4)nn3)CN2Cc2cccs2)cc1 | 1 | 41 | 41* | -16 | 3
COc1ccccc1C(=O)N1CCN(C(=O)[C@H]2O[C@@H](n3cnc(C(N)=O)n3)[C@H](O)[C@@H]2O)CC1 | . | -7 | 1 | . | .
SMILES | CHRM4 agonist | TAAR1 antag | TAAR1 agonist | M4 antag | CHRM4 PAM
COc1ccc(C)cc1NC(=O)CCN1CC(C)OC(C)C1 (configuration not stated) | 2 | 13 | 6 | -7 | 20*
CCCCCCN[C@H]1CCC2C3CC=C4C[C@@H](O)CC[C@]4(C)C3CC[C@@]21C (some centres not stated) | 12 | -9 | 14 | 37* | -12
COc1ccccc1C(CNC(=O)c1cccc(S(=O)(=O)Nc2ccc(C)cc2)c1)N(C)C (configuration not stated) | 0 | -18 | 7 | 32* | -14
CCC(CO)NCC(O)COCc1ccc2c(c1)OCO2 (configuration not stated) | 1 | -13 | 6 | -13 | 20*
NCC12CC3CC(C1)CC(c1ccc(Br)cc1)(C3)C2 | 15 | 22 | 42* | 21 | -11
Cc1ccc(S(=O)(=O)N(C)c2cccc3c2S(=O)(=O)N([C@H](C)c2ccccc2)C[C@@H](COCc2ccccc2)O3)cc1 | . | 8 | 1 | . | .
COc1ccc(NC(=O)N2CCc3cc(OC)c(OC)cc3C2)cc1 | 0 | -6 | 1 | -4 | 4
Cc1nc(Cl)sc1C(=O)O | 1 | -3 | 8 | 6 | 34*
CCN(CC)CCCNc1nc2cc(OC)c(OC)cc2c2nc(-c3ccccc3)nn12 | 2 | 4 | 4 | -4 | 17*
O=c1oc2ccccc2c(NCc2ccccc2F)c1[N+](=O)[O-] | 2 | 0 | 5 | 2 | 0
C=CC[C@@H](CC(=O)N[C@@H](CO)Cc1ccccc1)C(=O)N[C@H](COC(=O)[C@H](CC=C)CC(=O)OC(C)(C)C)Cc1c[nH]c2ccccc12 | 4 | 52* | 13 | 19 | -6
O=C(Cc1ccccc1)NNC(=O)c1ccc(NC(=O)c2ccccc2)cc1 | 0 | 13 | 4 | -17 | 7
Cc1nn(-c2ccccc2)c(C)c1NC(=O)COC(=O)/C=C/c1ccccc1 | 15 | 60* | 19 | 6 | 1
CC(C)(C)OC(=O)NCc1ccc(CNC(=O)c2[nH]cnc2C(=O)N[C@@H](Cc2ccccc2)C(=O)OCc2ccccc2)cc1 | 3 | 33 | 3 | 13 | 9
CCN(CC)CCCN(C(=O)c1ccc(OC)cc1)c1nc(-c2ccc(OC)cc2)cs1 | 10 | -13 | 8 | 29* | 49*
CCOC(=O)c1ccc(NC(=O)Nc2nc3ccccc3s2)cc1 | 1 | 10 | 13 | 61* | -15
COC(=O)c1c(-c2ccc(OC)cc2)c2c(c3c4cc(OC)ccc4n(C(=O)c4ccccc4)c13)C(=O)N(C)C2 | . | 24 | 2 | . | .
CCn1c(C)cc2c(c1=O)C(c1ccc3c(c1)OCO3)C(C#N)=C(N)O2 (configuration not stated) | 1 | 10 | 16 | 30* | -13
O=C(Cn1nnc(-c2ccccc2)n1)Nc1ccc2c(c1)OCO2 | 2 | 21 | 42* | 1 | 7
CCOC1=C2[C@@H](CN(S(=O)(=O)c3ccccc3C)[C@H]2c2ccc(Cl)cc2)[C@H]2C(=O)NC(=O)[C@H]2C1 | 2 | -14 | 0 | 43* | -14
O=C(c1cc(-c2ccc(Br)cc2)nc2ccccc12)N1CCN(c2ccccc2O)CC1 | 8 | 55* | 4 | 16 | -5
COc1ccc(CCNc2nc(C)nc3c2oc2ccccc23)cc1OC | 21 | 49* | 13 | 23 | -17
O=c1[nH][nH]c(C(F)(F)F)c1C=NCc1ccc(Cl)cc1 | 1 | 9 | 24 | 9 | -1
Cc1cc(C=O)c(C)n1-c1ccc(N2CCCCC2)c([N+](=O)[O-])c1 | 7 | 4 | 12 | -4 | -6
